Assay results: the EternaBench riboswitch data

Test system: MS2 coat protein
Assay: apparent Kd, MS2 coat protein; higher = weaker binding; RNA-MaP array; FMN 200 µM where present
Procedure, shortened: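 Stalled E. coli RNA polymerase transcribed each design on Illumina sequencing-chip clusters. The clusters were titrated with SNAP-549-labelled MS2 coat protein, starting at 0.7 or 1.5 nM and doubling up to 3 µM, first without ligand and then with constant ligand, in 100 mM Tris-HCl pH 7.5, 80 mM KCl, 4 mM MgCl2, BSA, DTT, yeast tRNA and Tween-20. Green signal was normalised to red-channel RNA signal and to the control-cluster median Fmax. The apparent Kd is the median of filtered binding-curve fits made for each cluster.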

[1] = designed as: OFF switch for flavin mononucleotide, no ligand
[2] = ligand present: flavin mononucleotide, designed as: OFF switch for flavin mononucleotide
[3] = designed as: ON switch for flavin mononucleotide, no ligand
[4] = ligand present: flavin mononucleotide, designed as: ON switch for flavin mononucleotide

| Sequence | apparent Kd [1] [nM] | apparent Kd [2] [nM] | apparent Kd [3] [nM] | apparent Kd [4] [nM] |
| --- | --- | --- | --- | --- |
| CGCGCUUUAGGAUAUGCGUGAUGUCGUCGGCGUUGUGGUUCACAUGAGGAUCACCCAUGUAGAAGGGAGGUGUG | 205 | 175 |  |  |
| CGCGGUACUUAGGUACCACACAUGAGGAUCACCCAUGUAUCACAGGAUAUGCAUGAUAUAUUCAGGCAGAAGGGUGAUCUUACC |  |  | 37.8 | 99.4 |
| CGCUACAGCCAGAAGGACAUGAGGAUCACCCAUGUAGGAUAUGGGAGACGAGGUCCAGUGUAGAGAAACUACGCUACUGUAGCG |  |  | 292 | 151 |
| CGCUACGUUUCGUAGCAGUGUCAUCGAGAAGGCCCUGACAUGAGGAUCACCCAUGUUAAAACAUGGGAGGAUAUCGAUGAUACA |  |  | 11.7 | 4.87 |
| CGCUAGUCAGGAUAUACGAACAUGUCACCAGACGUGAAGGGACAUGAGGAUCACCCAUGUAGAAGGGACUAGCA | 90.5 | 267 |  |  |
| CGCUCAAUAGAGAAGGAAAGAAUCAGAAGGCGUUACAUGAGGAUCACCCAUGUUUUGUAUAGUAACGAGGAUAUGAUAUGAGCG | 18.9 | 15.3 |  |  |
| CGCUCAGAGAACGAUACGAAUAGACAUGAGGAUCACCCAUGUAGAAGGACAACGGAAUAAACGUUGUAGGAUAUACAUUUAGCG | 24.6 | 52.6 |  |  |
| CGCUGGAACACAGGAUAUCGCACAUGCCUGAUCCAGUUAAUAUCACAUGAGGAUCACCCAUGUGGUGAGAAGGGUGUCAAGUUU | 27.1 | 47.2 |  |  |
| CGCUGUCACGCAGGAUAUGCAUUGGAUUACAAUGCAGAAGGGCGAUCACAUGAGGAUCACCCAUGUGUAGACAGUGAAGAAGAG |  |  | 728 | 47.1 |
| CGGACGUCAGGAUAUCUGAUGUCUAACUUCGGUUAGACAUCAGAGAAGGGACAUGAGGAUCACCCAUGUCCGAG | 22.2 | 16.9 |  |  |
| CGGCAAGUCACAGGAUAUGGUGAUGUACAUGAGGAUCACCCAUGUCCGUCUUCUCUCACAAGAUGCCAGAAGGGUGACUCCCGG |  |  | 852 | 120 |
| CGGCAAGUCGUAGGAUAUGGUGAUGUACAUGAGGAUCACCCAUGUCCGUCUUCUCUCACAAGAUGCCAGAAGGGCGACUUCCGG |  |  | 829 | 340 |
| CGGCGCUGUCGAGAGGAUAUGCGGUGAUGGACAUGAGGAUCACCCAUGUUAGCGAUAGCAUCACGGUAGAAGGCUCUACGGCUGC |  |  | 12 | 11.3 |
| CGGCGGAAAGGAUAUGCAUUAAUAUCAAAAUGUGGGCCACGACAUGAGGAUCACCCAUGUAGAAGGUUCAGCCG | 16 | 14.3 |  |  |
| CGGCGUUGUCGAGAGGAUAUGCGGUGAUGGACAUGAGGAUCACCCAUGUUAGCGAUAGCAUUACGGUAGAAGGCUCUACAGCUGC |  |  | 65 | 17 |
| CGGCUCUCAGGAUAUACCUUGGGUGGCCAACUGUUUCGUUUACAUGAGGAUCACCCAUGUAGAAGGGAGGGCAA | 53.8 | 33 |  |  |
| CGGGAGUCAGGAUAUACGAACAUGUCGCCAGAUGUCAAGGUACAUGAGGAUCACCCAUGUAGAAGGGAGGAGAA | 91 | 54.3 |  |  |
| CGGGCGAGAGGAUAUACAUGAGGAUCACCCAUGUGUUUCCAGGCGGUAGCUGUCACGUGUAGAAGGUUUUCCGG | 18.4 | 17.7 |  |  |
| CGGGUCUGAGGAUAUCCAUCUUCAUACAUGAGGAUCACCCAUGUUCACCCUUGGGUUCCCGGAGAAGGCAGUUUUC | 65 | 67.8 |  |  |
| CGGUUGCGCUCCUAUGGUUUGAACAUGAGGAUCACCCAUGUACAGGAUAUAGUAAGAACGCCUUACUAGAAGGGUACGUUCUCG | 18.9 | 22 |  |  |
| CGUACACAUGAGGAUCACCCAUGUCAGAUUUGGUCAGGAUAUGGGCGGCAUCCGCUAUAGCCAGAAGGGACUGUUG |  |  | 173 | 204 |

| Sequence | apparent Kd [1] [nM] | apparent Kd [2] [nM] | apparent Kd [3] [nM] | apparent Kd [4] [nM] |
| --- | --- | --- | --- | --- |
| CGUACACAUGAGGAUCACCCAUGUCAGAUUUGGUCAGGAUAUGGGCGGCAUCCGCUAUUGCCAGAAGGGACUGUUG |  |  | 83.1 | 160 |
| CGUAGCAAAGUGAGGAUAUCUAGAGCGAUAGCUCUAGAGAAGGCACAUGAGGAUCACCCAUGUGAUCAGCUACG | 276 | 899 |  |  |
| CGUAGGAUCCAGAAGGCAUGAACAUGAGGAUCACCCAUGUUAAAAUACAUGAGGAUAUGGAUCCUACGAAAAGUGCGAAAGCAC |  |  | 5.75 | 4.99 |
| CGUAGGAUCCAGAAGGCAUGUACAUGAGGAUCACCCAUGUCAAUAGACAUGAGGAUAUGGAUCCUACGAAAAGUGCGAAAGCAC |  |  | 10.5 | 4.49 |
| CGUAGGAUCCAGAAGGCAUGUACAUGAGGAUCACCCAUGUCGAUAGACAUGAGGAUAUGGAUCCUACGAAAAGUGCGAAAGCAC |  |  | 17.1 | 5.16 |
| CGUAUGUCAGGAUAUGUGUAUGCCGGUCAGGGCGAGCGGCAGCAGAAGGGACAUGAGGAUCACCCAUGUUCGGG | 59.6 | 116 |  |  |
| CGUCCGUGGGUAGUGAUCGUACAUGAGGAUCACCCAUGUGAGAAGGAUAUGCAUGCACAUGGACAGCAGAAGGUCUCAUAACAA | 69.4 | 353 |  |  |
| CGUCGCUGUCGAGAGGAUAUGCGGUGGUGGACAUGAGGAUCACCCAUGUUAGCGAUAGCAUCACGGUAGAAGGCUCUUACGACUG |  |  | 21.4 | 20.6 |
| CGUGACUCAGGAUAUCUAUAAUAUCACAUGAGGAUCACCCAUGUCCAGCAAUAGCUGGAGGGAGAAGGGAGUCACG | 140 | 54.9 |  |  |
| CGUGACUCAGGAUAUCUAUUAUGUCACAUGAGGAUCACCCAUGUCCAGCGAAAGCUGGAGGGAGAAGGGAGUCACG | 97.9 | 34.9 |  |  |
| CGUGCAUAUGUAGGAUAUGGUUAUCUAUGUCUAGUUACUAGACAUAGAUAACCAGAAGGACAUGAGGAUCACCCAUGUAGCACG | 9.7 | 17.4 |  |  |
| CGUGCGUAUGUGAGGAUAUGCUGGUCCUUGGAUCAGCAGAAGGCACAUGAGGAUCACCCAUGUGGUGUCGUACU | 297 | 19.2 |  |  |
| CGUGUCGCAUGAGGAUAUGGUCAGCUUUGCUGACCAGAAGGCAUGUCAAUAGACAUGAGGAUCACCCAUGUAGUAAAGACACGA |  |  | 416 | 33.9 |
| CGUUCAGAGAACGAUACGAAUAGACAUGAGGAUCACCCAUGUAGAAGGACAACGGAAUAAACGUUGUAGGAUAUACAUUUAGUG | 41.3 | 111 |  |  |
| CGUUUGGGAGGAUAUCCAAUAUAUGACAUGAGGAUCACCCAUGUUUCCACUCGUACCUCCGGAGAAGGCCCUGCGU | 22.9 | 21 |  |  |
| CUACGCUAGGAGAAGGGCUAGAGUGUGAUAUAUUUGCCCGCGAGCACAUGAGGAUCACCCAUGUAGCAGGAUAUCCAAGCCGGU | 7.59 | 16.8 |  |  |
| CUACGUGUCGAGAAGGGCUCACGUAACGGAACAGCAGGAUAUCGACAUGAGGAUCACCCAUGUCGGAACGAACGGAUCUUUAAU | 7.24 | 8.18 |  |  |
| CUAGACAUAUCAGGAUAUCAUCGCGUGGAUUAACCCUGUGAUUACAUGAGGAUCACCCAUGUGCUUGAGAAGGGAUUACUAUUU | 35.7 | 145 |  |  |
| CUAGCAGAUGUAGGAUAUGCUCAGGAUAACUGAGCAGAAGGACAUGAGGAUCACCCAUGUAAAGUGUCUCUAAAUAACUGCUAG | 22.9 | 80.5 |  |  |
| CUAGCAUACCGAGGAUAUUCAUAUAAUAAAUAAACAUGAGGAUCACCCAUGUGGCGAAAGCCUAGGGAGAAGGCGGAAUGCUAA |  |  | 185 | 24.8 |
| CUAGCUAUCGGAGGAUAUUCAUACCGGAAACGGACAUGAGGAUCACCCAUGUGCCGAAAGGCUUGGGAGAAGGCCGAUAGCUAG |  |  | 272 | 20.6 |
